Bioassay records from PubChem BioAssay.
A selection: hits, their analogues and other compounds. The true share with any hit is near 1.7%.
GALR2 agonist = GALR2 receptor agonists, primary screen, cell-based; Galanin receptor type 2 (Homo sapiens), O43603; GALR2-expressing cells, agonist activation read-out; activation, % (test concentration not listed); 0.48% of 140,000 active; AID 803, 2007; in the data active = activation above about 5%, passing the limit was not always enough
Target sequence (O43603 whole entry, looked up): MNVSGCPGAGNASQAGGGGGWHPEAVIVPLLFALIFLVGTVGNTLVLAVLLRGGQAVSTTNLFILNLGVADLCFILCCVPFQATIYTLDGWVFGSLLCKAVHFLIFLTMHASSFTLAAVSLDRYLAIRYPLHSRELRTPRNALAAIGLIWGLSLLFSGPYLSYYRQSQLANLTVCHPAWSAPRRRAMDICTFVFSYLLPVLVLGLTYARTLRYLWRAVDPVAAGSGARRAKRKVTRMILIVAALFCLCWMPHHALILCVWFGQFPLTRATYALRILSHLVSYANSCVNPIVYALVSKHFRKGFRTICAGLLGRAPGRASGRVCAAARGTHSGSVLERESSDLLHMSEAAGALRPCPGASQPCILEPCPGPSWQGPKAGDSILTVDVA
EphB4 antag = EphB4-ephrin-B2 interaction antagonists, primary screen, biochemical, TNYL-RAW peptide probe, fluorescence polarization. Ephrin type-B receptor 4 (Homo sapiens), P54760. EphB4 LBD / TNYL-RAW-Alexa532 peptide. inhibition, % at 7 µM. 0.15% of 97,000 active;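 active = inhibition above the screen-wide mean inhibition plus 3 SD, cut at about 15% in these data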
S1P2 antag = human S1P2 receptor antagonists, primary screen, cell-based | Sphingosine 1-phosphate receptor 2 (Homo sapiens), O95136 | cell-based S1P2 antagonist assay, inhibition at 5 uM | inhibition, % at 5 µM | 0.21% of 97,000 active | AID 736, 2007; in the data active = inhibition above about 45%;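 also: CRE beta-lactamase reporter cells expressing human S1P2 stimulated with S1P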
GALR2 blocker = GALR2 antagonists in receptor-expressing cells, primary screen; Galanin receptor type 2 (Homo sapiens), O43603; antagonist mode; inhibition, % at 4 µM; 0.39% of 140,000 active; AID 828, 2007;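 also: cells stimulated with galanin 1-16 at roughly its EC80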
S1P2 ag = S1P2 receptor agonists, primary screen, cell-based. Sphingosine 1-phosphate receptor 2 (Homo sapiens), O95136. 0.46% of 97,000 active. AID 729, 2007. activation, % at 4.5 µM. S1P2-expressing cell line, agonist reporter read-out; in the data active = activation above about 16%
Rev-RRE block = HIV-1 Rev-RRE binding inhibitors, primary screen, biochemical, FRET, protein-RNA interaction. inhibition, % at 8 µM. 0.79% of 97,000 active. Rev peptide-RRE RNA binding;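 active = inhibition above the screen-wide mean plus 3 SD, cut at about 35% in these data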
Target sequence (P05866 whole entry, looked up): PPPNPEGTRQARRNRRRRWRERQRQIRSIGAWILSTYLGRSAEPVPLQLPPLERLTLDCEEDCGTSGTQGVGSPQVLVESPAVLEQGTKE
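System: Cy5-labelled duplex RRE RNA binding fluorescein-labelled HIV Rev peptide; Signal: fluorescein-to-Cy5 FRET, 480 nm excitation; Also added: labelled Rev peptide; Compound: one concentration, 8 µM nominal; Buffer or medium: HEPES pH 7.5 salt buffer with EDTA; Read-out: % inhibition of FRET ratio versus controls; Schedule: 5 min preincubation and 15 min binding, 25 °C.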
GALR2 ant conf = GALR2 antagonists, retest of hits, confirmation, cell-based; inhibition, % at 4 µM; 60% of 480 active; GALR2-expressing cells, antagonist mode, inhibition; shares compounds with GALR2 blocker;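 also: cells stimulated with galanin at about its EC80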
BLA inh counter = inhibitors of NFAT-driven beta-lactamase reporter, confirmation, counter-screen for GALR2 antagonist project, CHO NFAT-bla cells, FRET readout; shares compounds with GALR2 blocker; thapsigargin-stimulated; inhibition, % at 4.2 µM; 36% of 480 active; AID 867, 2007;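 active = inhibition above the mean inhibition across tested compounds plus 3 SD, cut at about 27% in these data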
Each line names hits and unclear results; the compound was inactive in the other large screens (follow-up assays come after a bar, where shown); [ ] = dose if it differs, or a comment. Rule as the data show it, unless noted: active = inhibition above about 27%; inactive = the rest.

Cc1n[nH]c(C)c1N1C(=O)c2cccc3c(Br)ccc(c23)C1=O	S1P2 antag 74, GALR2 blocker 44 | GALR2 ant conf 28 | BLA inh counter inactive
O=C(Cn1c(C(F)(F)F)nc2ccccc21)c1ccc(F)cc1	none
O=C(NC1=NCCS1)c1csc2ccccc12	none (no result: EphB4 antag, S1P2 antag, S1P2 ag, Rev-RRE block)
CCCCOc1ncnc2c1[nH]c1ccccc12	GALR2 blocker 36 | GALR2 ant conf 45 | BLA inh counter inactive
Cn1c(CNC(=O)Nc2cccc(Cl)c2)nnc1SCc1ccccc1	GALR2 blocker 28 | GALR2 ant conf inactive | BLA inh counter inactive
COc1ccc(-c2cnc3c(c2)CCC3(C#N)C#N)cc1	GALR2 blocker 31 (no result: EphB4 antag, S1P2 antag, S1P2 ag, Rev-RRE block) | GALR2 ant conf inactive | BLA inh counter inactive
Nc1ccc2c(c1)C/C(=C/c1ccco1)C2=O	GALR2 blocker 29 (no result: EphB4 antag, S1P2 antag, S1P2 ag, Rev-RRE block) | GALR2 ant conf 33 | BLA inh counter 36
Nc1nc(Nc2cccc(F)c2)nc2ccccc12	GALR2 blocker 31 (no result: EphB4 antag, S1P2 antag, S1P2 ag, Rev-RRE block) | GALR2 ant conf inactive | BLA inh counter inactive
CC(=O)c1ccc(NC(=O)c2cccs2)cc1	none
Cc1ccc(/C=N\NC(=O)C2CN(S(=O)(=O)c3ccccc3)CCN2S(=O)(=O)c2ccccc2)cc1 (stereo not drawn)	none (no result: EphB4 antag, S1P2 antag, S1P2 ag, Rev-RRE block)
N#C/C(=C\c1ccc(Sc2ccc(Cl)cc2)o1)c1nc2ccccc2[nH]1	GALR2 blocker 32 (no result: EphB4 antag, S1P2 antag, S1P2 ag, Rev-RRE block) | GALR2 ant conf 35 | BLA inh counter 29
Cc1cc(N2C(=O)C=CC2=O)c([N+](=O)[O-])cc1C	GALR2 blocker 45 (no result: EphB4 antag, S1P2 antag, S1P2 ag, Rev-RRE block) | GALR2 ant conf 46 | BLA inh counter 71
CCN(CC)c1ccc(/C=C2/SC(=O)N(C(C)C)C2=O)o1	GALR2 blocker 45 (no result: EphB4 antag, S1P2 antag, S1P2 ag, Rev-RRE block) | GALR2 ant conf inactive | BLA inh counter inactive
COc1cc(C(=O)NC(=S)Nc2ccc([N+](=O)[O-])cc2C)cc(OC)c1OC	GALR2 blocker 50 (no result: EphB4 antag, S1P2 antag, S1P2 ag, Rev-RRE block) | GALR2 ant conf inactive | BLA inh counter inactive
CCN(CC)c1nc(-c2ccc(Cl)cc2)cc(C(F)(F)F)c1C#N	none
O=C(NC(Cc1ccccc1)C(=O)Oc1ccc2c(C(F)(F)F)cc(=O)oc2c1)OCc1ccccc1 (stereo not drawn)	GALR2 blocker 32 (no result: EphB4 antag, S1P2 antag, S1P2 ag, Rev-RRE block) | GALR2 ant conf inactive | BLA inh counter inactive
CCCn1nnnc1SCC(=O)NCc1ccc2c(c1)OCO2	none
COc1ccccc1-n1nc(C(=O)Nc2ccc3c(c2)OCO3)c2ccccc2c1=O	GALR2 blocker 42 (no result: EphB4 antag, S1P2 antag, S1P2 ag, Rev-RRE block) | GALR2 ant conf inactive | BLA inh counter 31
Oc1ccccc1/C=N/Nc1ccccc1	GALR2 blocker 30 (no result: EphB4 antag, S1P2 antag, S1P2 ag, Rev-RRE block) | GALR2 ant conf 38 | BLA inh counter inactive
COc1cc(/C=N/NS(=O)(=O)c2ccc3ccccc3c2)ccc1OCCN1CCOCC1	none (no result: EphB4 antag, S1P2 antag, S1P2 ag, Rev-RRE block)
CCOc1cccc(C2C(C(=O)c3ccc(C)o3)=C(O)C(=O)N2Cc2ccncc2)c1 (stereo not drawn)	none
CSCCC(Nc1ncnc2ccc(Br)cc12)C(=O)O (stereo not drawn)	none
CCOC(=O)C(O)(CC(=O)Nc1cc(F)ccc1C)C(F)(F)F (stereo not drawn)	GALR2 blocker 29 | GALR2 ant conf inactive | BLA inh counter inactive
O=C(Nc1nnc(C2CC2)s1)C1Cc2ccccc2CN1S(=O)(=O)c1ccccc1F (stereo not drawn)	none
CN(C)c1ccnc(SCc2ccccc2Cl)c1C#N	none
O=C(Nc1ccc2c(c1)OCCO2)C1CCN(C(=O)c2ccc(Br)cc2)CC1	none
NC(=O)C1CCN(C(=O)CSc2nc3c(c(-c4ccccc4)n2)CCCC3)CC1	none
Cc1ccc2nc(/C(C#N)=C/c3ccc(-c4cccc([N+](=O)[O-])c4)o3)[nH]c2c1	none (no result: EphB4 antag, S1P2 antag, S1P2 ag, Rev-RRE block)
O=C1c2ccccc2CCC12N=NCC2c1ccccc1 (stereo not drawn)	none
N#C/C(=C\c1ccc(Sc2nc3ccccc3[nH]2)o1)c1ccccc1	none
COc1ccc(C(=O)c2ccc(N(C)C)cc2)c(OC)c1	none
CC(=O)Nc1cn(C(C)=O)c(C)n1	GALR2 blocker 29 (no result: EphB4 antag, S1P2 antag, S1P2 ag, Rev-RRE block) | GALR2 ant conf inactive | BLA inh counter inactive
CCCn1c(=N)c(C#N)cc2c(=O)n3ccccc3nc21	none (no result: EphB4 antag, S1P2 antag, S1P2 ag, Rev-RRE block)
CCc1c(C)nc2ncnn2c1NCCc1ccc(OC)cc1	GALR2 blocker 32 | GALR2 ant conf 35 | BLA inh counter inactive
COc1ccc(NC(=O)c2cc(S(=O)(=O)N(C)C)ccc2N2CCCC2)cc1Cl	GALR2 blocker 28 (no result: EphB4 antag, S1P2 antag, S1P2 ag, Rev-RRE block) | GALR2 ant conf inactive | BLA inh counter inactive
CCCC(=O)OCCn1c(Br)nc2c1c(=O)[nH]c(=O)n2C	GALR2 blocker 30 | GALR2 ant conf inactive | BLA inh counter inactive
Nc1ccc2nc(-c3cccs3)[nH]c2c1	GALR2 blocker 28 | GALR2 ant conf inactive | BLA inh counter inactive
Brc1ccc(CSc2nnc(-c3ccccn3)n2Cc2ccco2)cc1	none
O=C(CN1N=C(c2ccccc2)CCC1=O)NCc1ccco1	none (no result: EphB4 antag, S1P2 antag, S1P2 ag, Rev-RRE block)
O=C(Cn1ncc(Cl)c(Cl)c1=O)c1ccc(Cl)cc1	none
O=C(N/N=C/c1cc2c3c(c1O)CCCN3CCC2)c1ccccc1O	GALR2 blocker 32 (no result: EphB4 antag, S1P2 antag, S1P2 ag, Rev-RRE block) | GALR2 ant conf 35 | BLA inh counter inactive
CCN(CC)c1ccc(/C=C(/C#N)c2nc3ccc(C)cc3[nH]2)c(OC(C)C)c1	GALR2 blocker 34, Rev-RRE block 138[fluorescence artefact?] | GALR2 ant conf 30 | BLA inh counter 37
CCOC(=O)Nc1ccc(OC)cc1S(=O)(=O)N1CCCCC1	none
CC1(C)OC(=O)N(CCc2ccccc2)C1(C)O (stereo not drawn)	GALR2 blocker 31 (no result: EphB4 antag, S1P2 antag, S1P2 ag, Rev-RRE block) | GALR2 ant conf inactive | BLA inh counter inactive
CCCC12CN3CCN(CC(C3)/C1=N\NC(=O)c1ccc(C(C)(C)C)cc1)C2	none (no result: EphB4 antag, S1P2 antag, S1P2 ag, Rev-RRE block)
Cc1ccc(NC(=O)CN(C)C(=O)COc2c(Cl)cc(Cl)c3ccc(C)nc23)cc1	none (no result: EphB4 antag, S1P2 antag, S1P2 ag, Rev-RRE block)
O=C(CSCc1nc2ccccc2[nH]1)N1CCN(c2ccc(F)cc2)CC1	GALR2 blocker 30 | GALR2 ant conf inactive | BLA inh counter inactive
CC1(C)CC(=O)C2=C(C1)N(c1cccc(O)c1)C1=C(C2)C(=O)CC(C)(C)C1	GALR2 blocker 43 | GALR2 ant conf inactive | BLA inh counter inactive
